# pIC50: −log10 of the molar value. “Also recorded” adds a separate entry of the source.
# Columns and labels:
# K. pneumoniae 10031 [1] = experiment: MIC assay, broth microdilution; assay type: cell-based; conditions: Klebsiella pneumoniae, 10031, 22 h, read-out: K. pneumoniae 10031 MIC (μg/mL)
# How it was run: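 Broth microdilution adapted from NCCLS methods. Overnight cultures were diluted to OD600 0.006 in cation-adjusted Mueller–Hinton medium with 7% DMSO and incubated with a range of test compound concentrations at 37 °C for 22 h. MTT (5 mg/mL) was added for 3 h, solubilized with 2-propanol, and read as the absorbance difference at 570 and 690 nm. MIC was the lowest concentration with readings within 4-fold of bacteria-free wells.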
# E. coli 25922 [2] = experiment: MIC assay, broth microdilution; assay type: cell-based; conditions: Escherichia coli, 25922, 22 h, read-out: E. coli 25922 MIC (μg/mL)
# K. pneumoniae LpxH = target: T1, K. pneumoniae LpxH (Klebsiella pneumoniae, UniProt A6T5R0); experiment: LpxE-coupled LpxH activity assay; assay type: biochemical
# T1 sequence (A6T5R0 1-240): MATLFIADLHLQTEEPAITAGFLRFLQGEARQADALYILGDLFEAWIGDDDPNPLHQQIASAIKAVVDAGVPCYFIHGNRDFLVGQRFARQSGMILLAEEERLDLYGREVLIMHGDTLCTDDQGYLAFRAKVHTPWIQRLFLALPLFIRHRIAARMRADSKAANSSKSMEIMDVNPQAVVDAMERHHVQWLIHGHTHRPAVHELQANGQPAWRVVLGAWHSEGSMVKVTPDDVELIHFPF
# How it was run: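 LpxE-coupled assay with GB1-K. pneumoniae LpxH-His10, 10 ng/mL final (1 ng/mL for two analogs, with an extended time course), 100 μM UDP-DAGn. Buffer: Tris-HCl pH 8.0, BSA, Triton X-100, 1 mM MnCl2, DTT, 10% DMSO. Reaction at 37 °C; time-point aliquots quenched with 5 mM EDTA, then A. aeolicus LpxE 5 μg/mL for 30 min, formic acid, malachite green, A620. Triplicates. IC50 from dose–response fit; Ki = IC50/(1+[S]/KM), KM 68.1 μM.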
# HEK293 cells = experiment: In vitro cytotoxicity, CellTiter-Glo 2.0 cell viability assay; assay type: cell-based
# K. pneumoniae 10031 [3] = experiment: Spontaneous resistance development; assay type: cell-based
# How it was run: (§1)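 Five to six colonies per strain, from antibiotic-free LB agar, grown to OD 1 and concentrated tenfold. […] Colonies repassaged on fresh 8× MIC plates for 48 h, counted and sequenced. Frequency is resistant growth divided by initial inoculum density.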
# HepG2 cells = experiment: In vitro cytotoxicity, CellTiter-Glo 2.0 cell viability assay; assay type: cell-based; conditions: HepG2, 100 μM (63 μg/mL), 24 h
# K. pneumoniae 10031 [4] = experiment: Time-kill kinetics; assay type: cell-based
# E. coli 25922 [5] = experiment: Spontaneous resistance development; assay type: cell-based
# How it was run: as §1
# E. coli LpxH = target: T2, E. coli LpxH (Escherichia coli, UniProt P43341); experiment: LpxE-coupled LpxH activity assay; assay type: biochemical
# T2 sequence (P43341 1-240): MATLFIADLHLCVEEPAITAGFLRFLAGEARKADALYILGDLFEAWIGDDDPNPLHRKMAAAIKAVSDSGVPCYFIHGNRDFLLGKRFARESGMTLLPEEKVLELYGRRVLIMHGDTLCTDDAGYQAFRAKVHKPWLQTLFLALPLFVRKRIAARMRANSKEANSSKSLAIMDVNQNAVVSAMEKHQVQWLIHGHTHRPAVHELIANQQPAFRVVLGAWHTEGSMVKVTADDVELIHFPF
# How it was run: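 LpxE-coupled assay with GB1-E. coli LpxH-His10 (10 ng/mL in 2× enzyme/inhibitor mix; 0.5 ng/mL final for two analogs, with a longer time course). Mixes were preincubated 10 min at 37 °C and quenched with EDTA, then LpxE 30 min, malachite green, A620. Run in triplicate. IC50 fitted; Ki from competitive equation, KM 61.7 μM.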
MIC (K. pneumoniae 10031 [1]),Structure (SMILES),MIC (E. coli 25922 [2]),pIC50 (K. pneumoniae LpxH),"cytotoxicity (cell viability) (HEK293 cells; HEK293, 100 μM (63 μg/mL), 24 h)",safety index (HEK293 cells; no cytotoxicity at 63 μg/mL in HEK293 or HepG2 versus MICs 0.31 and 0.04 μg/mL),"Rate of spontaneous resistance mutations @4× MIC (K. pneumoniae 10031 [3]; K. pneumoniae 10031, 4× MIC)","Rate of spontaneous resistance mutations @8× MIC (K. pneumoniae 10031 [3]; K. pneumoniae 10031, 8× MIC)",cytotoxicity (cell viability) (HepG2 cells),"type of antibiotic action (K. pneumoniae 10031 [4]; time-kill, regrowth prevented up to 24 h at or above the MIC)","reduction of bacterial viability (K. pneumoniae 10031 [4]; within 6 h, at or above the MIC)","Rate of spontaneous resistance mutations @4× MIC (E. coli 25922 [5]; E. coli 25922, 4× MIC)","Rate of spontaneous resistance mutations @8× MIC (E. coli 25922 [5]; E. coli 25922, 8× MIC)",pIC50 (E. coli LpxH)
0.08 µg/mL,CC(=O)N1CCc2cc(S(=O)(=O)N3CCN(c4cc(C(F)(F)F)cc(Cl)n4)CC3)ccc21 [JH-LPH-92],> 64 µg/mL,,,,,,,,,,,
1.3 µg/mL,CC(=O)N1CCc2cc(S(=O)(=O)N3CCN(c4nccc(C(F)(F)F)n4)CC3)ccc21 [JH-LPH-93],,7.00,,,,,,,,,,
,CN(c1ccccc1C(=O)Nc1ccc(S(=O)(=O)N2CCN(c3cc(C(F)(F)F)cc(Cl)n3)CC2)cc1)S(C)(=O)=O [JH-LPH-107],0.31 µg/mL,9.89,did not cause any significant cytotoxicity; also recorded: no significant cytotoxicity,> 100 fold,2.0 × 10^-9,9.1 × 10^-10,did not cause any significant cytotoxicity; also recorded: no significant cytotoxicity,bactericidal,> 1000 fold,2.5 × 10^-9,1.4 × 10^-9,9.89

# From PMC11600146 (JACS Au, 2024)
